Molecular target: T1, Orco derived from Drosophila melanogaster (DmOrco) (Drosophila melanogaster, UniProt Q9VNB5)
T1 sequence (Q9VNB5 1-486): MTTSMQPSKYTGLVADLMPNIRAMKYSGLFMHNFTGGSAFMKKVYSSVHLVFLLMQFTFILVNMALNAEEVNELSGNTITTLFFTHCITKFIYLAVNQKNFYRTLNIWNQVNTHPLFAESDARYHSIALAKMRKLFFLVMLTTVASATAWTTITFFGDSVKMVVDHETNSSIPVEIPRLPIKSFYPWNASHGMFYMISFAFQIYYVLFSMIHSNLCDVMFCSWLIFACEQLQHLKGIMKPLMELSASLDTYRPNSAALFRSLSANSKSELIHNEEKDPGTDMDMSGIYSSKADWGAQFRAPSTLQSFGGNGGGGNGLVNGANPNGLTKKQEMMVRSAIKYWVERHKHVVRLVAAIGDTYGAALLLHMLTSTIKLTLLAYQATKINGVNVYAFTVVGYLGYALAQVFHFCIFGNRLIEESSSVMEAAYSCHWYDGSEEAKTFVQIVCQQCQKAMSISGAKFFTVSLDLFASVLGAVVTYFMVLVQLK
Assay: high-throughput calcium mobilization/imaging assay for Orco agonist activity
Format: cell-based
Details: HEK293 cells stably expressing DmOrco; for % VUAA1 efficacy: maximum agonism of the compound, normalized to the activity of VUAA1; for EC50: mean result of 4 experiments, LA = Low agonism, agonism only at the highest concentration tested, no EC50 could be calculated
Summary of the method: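 HEK293 cells stably expressing Drosophila melanogaster Orco, alone or in some cases with tuning OR subunits. Calcium mobilization/imaging read in high-throughput format across increasing test compound concentrations. EC50 and maximal agonism were taken from concentration-response curves. Maximal agonism was expressed as a percentage of reference agonist VUAA1 activity. Values are the mean of 4 experiments.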

Structure (SMILES) | % VUAA1 efficacy | EC50 [µM] | EC50 (listed as VUAA1) [µM] | Orco agonist activity (in words)
CCc1ccc(NC(=O)CSc2nnc(-c3cccnc3)n2CC)cc1 [6a] | 100% | 35.1 | 35 | 
CCc1cccc(NC(=O)CSc2nnc(-c3cccnc3)n2CC)c1 [6b] | No agonism |  |  | completely abrogated activity
CCn1c(SCC(=O)Nc2ccc(Br)cc2)nnc1-c1cccnc1 [6j] | No agonism |  |  | 

Reference: PMC4111141 (Bioorganic & medicinal chemistry letters, 2014)
